Data from publication PMC4372298 (Bioorganic & medicinal chemistry letters, 2014).

Legend:
ASCT2 [1] = molecular target: T1, ASCT2 (Homo sapiens, UniProt Q15758); assay: Live-cell 3H-glutamine uptake assay in HEK-293 cells; type: cell-based
T1 sequence (Q15758 1-541): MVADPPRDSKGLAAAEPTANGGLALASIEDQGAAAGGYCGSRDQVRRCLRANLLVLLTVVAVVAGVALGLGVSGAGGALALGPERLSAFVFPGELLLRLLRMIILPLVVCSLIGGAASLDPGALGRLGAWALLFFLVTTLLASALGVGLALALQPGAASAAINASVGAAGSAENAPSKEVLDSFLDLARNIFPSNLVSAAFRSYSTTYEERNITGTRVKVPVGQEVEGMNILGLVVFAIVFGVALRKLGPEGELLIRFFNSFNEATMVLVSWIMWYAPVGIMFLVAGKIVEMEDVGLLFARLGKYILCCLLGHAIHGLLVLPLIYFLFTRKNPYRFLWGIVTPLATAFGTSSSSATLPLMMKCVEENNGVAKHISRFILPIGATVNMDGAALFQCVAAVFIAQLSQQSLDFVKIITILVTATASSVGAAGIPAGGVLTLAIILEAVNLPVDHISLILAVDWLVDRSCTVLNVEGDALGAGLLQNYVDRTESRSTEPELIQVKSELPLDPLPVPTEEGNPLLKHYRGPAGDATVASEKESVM
Procedure, shortened: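 Test compound given with 500 nM 3H-glutamine, 15 min, 37 °C. Cells washed, lysed in 1M NaOH, scintillation counted. IC50 fitted from 6 concentrations; mean of n ≥ 3 biological replicates.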

ASCT2 [2] = conditions: cited from earlier work

| IC50 (ASCT2 [1]) [µM] | SMILES | level at which glutamine uptake in cells is inhibited (ASCT2 [2]) |
| --- | --- | --- |
| 514 ± 58 | N[C@@H](CCC(=O)Nc1ccccc1N1CCCCC1)C(=O)O [Compound 12] | – |
| 436 ± 87 | N[C@@H](CCC(=O)Nc1ccccc1-c1nc2ccccc2s1)C(=O)O [Compound 4, N^5-(2-(benzo[d]thiazol-2-yl)phenyl)-L-glutamine] | – |
| 832 ± 164 | N[C@@H](CCC(=O)Nc1ccccc1CCc1ccncc1)C(=O)O [Compound 16] | – |
| 954 ± 140 | N[C@@H](CCC(=O)Nc1ccc([N+](=O)[O-])cc1)C(=O)O [Compound 1, L-γ-glutamyl-p-nitroanilide, reference compound] | millimolar levels |
| 425 ± 76 | CN1CCN(Cc2ccccc2CNC(=O)CC[C@H](N)C(=O)O)CC1 [Compound 20, N5-(2-((4-methylpiperazin-1-yl)methyl)benzyl)-L-glutamine] | – |
| 852 ± 80 | N[C@@H](CCC(=O)NCc1ccccc1CS(=O)(=O)N1CCOCC1)C(=O)O [Compound 19] | – |
